Results taken from ChEMBL document CHEMBL3414498, “Design and synthesis of 3-(3-((9H-carbazol-4-yl)oxy)-2-hydroxypropyl)-2-phenylquinazolin-4(3H)-one derivatives to induce ACE inhibitory activity” (Eur J Med Chem, 2015).
Activity calls are given as the source filed them. No cut-off for these calls is given here.

Experiments:
[1] = target: Angiotensin-converting enzyme (Homo sapiens) (UniProt P12821); assay: Inhibition of ACE (unknown origin) at 1 uM using synthetic peptide hippuryl-histidyl-leucine substrate by high-throughput colorimetric screening method
Summary of the method: (§1)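 ACE activity was followed by the release of hippuric acid from the substrate hippuryl-histidyl-leucine. The released hippuric acid was converted to a yellow product with pyridine and benzene sulfonyl chloride, and the colour was read colorimetrically as absorbance. Each condition was run in triplicate and averaged, with lisinopril as the reference standard.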

[2] = target: Angiotensin-converting enzyme (Homo sapiens) (UniProt P12821); assay: Inhibition of ACE (unknown origin) at 0.5 uM to 10 uM uM using synthetic peptide hippuryl-histidyl-leucine substrate by high-throughput colorimetric screening method; summary of the method: as §1
[3] = target: Angiotensin-converting enzyme (Homo sapiens) (UniProt P12821); assay: Inhibition of ACE (unknown origin) at 1 uM using synthetic peptide hippuryl-histidyl-leucine substrate by high-throughput colorimetric screening method relative to lisinopril

Sequence of Angiotensin-converting enzyme (Homo sapiens) (P12821 whole entry): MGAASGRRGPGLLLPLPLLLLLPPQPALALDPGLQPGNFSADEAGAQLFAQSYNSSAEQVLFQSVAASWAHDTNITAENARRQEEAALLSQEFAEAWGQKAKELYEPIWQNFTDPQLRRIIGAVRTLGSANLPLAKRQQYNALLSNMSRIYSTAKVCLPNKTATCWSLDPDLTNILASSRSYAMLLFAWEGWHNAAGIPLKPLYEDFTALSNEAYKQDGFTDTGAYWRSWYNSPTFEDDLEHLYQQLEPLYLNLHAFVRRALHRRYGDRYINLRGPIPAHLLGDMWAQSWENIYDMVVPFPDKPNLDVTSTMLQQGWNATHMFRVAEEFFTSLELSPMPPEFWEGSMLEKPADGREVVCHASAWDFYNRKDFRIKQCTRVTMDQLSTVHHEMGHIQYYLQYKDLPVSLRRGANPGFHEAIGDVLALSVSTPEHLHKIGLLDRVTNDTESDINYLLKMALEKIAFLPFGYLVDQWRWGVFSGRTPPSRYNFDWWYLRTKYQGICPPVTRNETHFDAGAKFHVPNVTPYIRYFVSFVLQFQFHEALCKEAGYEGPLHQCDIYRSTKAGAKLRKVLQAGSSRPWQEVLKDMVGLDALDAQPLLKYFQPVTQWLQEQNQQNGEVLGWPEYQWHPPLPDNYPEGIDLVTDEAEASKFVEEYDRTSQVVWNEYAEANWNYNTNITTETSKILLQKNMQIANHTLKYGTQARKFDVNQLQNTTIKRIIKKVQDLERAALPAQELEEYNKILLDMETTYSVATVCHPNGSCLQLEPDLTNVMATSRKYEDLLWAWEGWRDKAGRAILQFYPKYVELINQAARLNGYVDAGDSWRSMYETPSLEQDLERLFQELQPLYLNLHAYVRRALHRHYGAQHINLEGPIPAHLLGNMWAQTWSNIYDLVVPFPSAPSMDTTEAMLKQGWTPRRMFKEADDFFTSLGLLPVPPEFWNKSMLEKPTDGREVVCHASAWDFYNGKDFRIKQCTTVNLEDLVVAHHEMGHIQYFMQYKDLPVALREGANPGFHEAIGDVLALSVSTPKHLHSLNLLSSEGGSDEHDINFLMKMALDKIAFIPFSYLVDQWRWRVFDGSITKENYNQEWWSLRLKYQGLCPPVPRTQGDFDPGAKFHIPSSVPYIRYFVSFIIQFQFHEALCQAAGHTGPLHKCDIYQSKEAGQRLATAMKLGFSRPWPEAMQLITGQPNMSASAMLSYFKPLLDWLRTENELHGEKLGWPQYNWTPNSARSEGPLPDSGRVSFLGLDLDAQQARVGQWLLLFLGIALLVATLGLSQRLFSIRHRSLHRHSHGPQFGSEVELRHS

| SMILES | inhibition [1] | inhibition [2] | inhibition [3] |
| --- | --- | --- | --- |
| Cc1nc2ccccc2c(=O)n1CC(O)COc1cccc2[nH]c3ccccc3c12 (stereo not drawn) | 17% | – | – |
| O=c1c2ccccc2nc(-c2ccc(F)cc2)n1CC(O)COc1cccc2[nH]c3ccccc3c12 (stereo not drawn) | 17% | – | – |
| Cc1ccc(-c2nc3ccccc3c(=O)n2CC(O)COc2cccc3[nH]c4ccccc4c23)cc1 (stereo not drawn) | > 75% | Active | 100% |
| O=c1c2ccccc2nc(-c2ccc(Cl)cc2Cl)n1CC(O)COc1cccc2[nH]c3ccccc3c12 (stereo not drawn) | 17% | – | – |
| O=c1c2ccccc2nc(C(F)(F)F)n1CC(O)COc1cccc2[nH]c3ccccc3c12 (stereo not drawn) | > 75% | Active | 82.9% |
| O=c1c2ccccc2nc(-c2ccccc2)n1CC(O)COc1cccc2[nH]c3ccccc3c12 (stereo not drawn) | > 75% | Active | 100% |
| O=c1c2ccccc2nc(-c2ccc([N+](=O)[O-])cc2)n1CC(O)COc1cccc2[nH]c3ccccc3c12 (stereo not drawn) | 17% | – | – |
